Source: ChEMBL document CHEMBL4325889, “Natural products hybrids: 3,5,4'-Trimethoxystilbene-5,6,7-trimethoxyflavone chimeric analogs as potential cytotoxic agents against diverse human cancer cells” (Eur J Med Chem, 2019)

Legend:
Assay type in all cases: functional
[1] = test system: SN12C; assay: Growth inhibition of human SN12C cells at 10 uM after 48 hrs by SRB assay relative to control; conditions: read-out: GI
Method in brief: (§1)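 Screened at the National Cancer Institute by the standard NCI protocol using the sulforhodamine B assay, which measures cellular protein. Single dose of 10 µM. Result is percent growth inhibition; values above 100% mean cell number fell below the initial population. Values are the average of duplicates.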

[2] = test system: NCI-H522; assay: Growth inhibition of human NCI-H522 cells at 10 uM after 48 hrs by SRB assay relative to control; conditions: NCI-H522, 48 h, read-out: GI; method in brief: as §1
[3] = test system: IGROV-1; assay: Growth inhibition of human IGROV1 cells at 10 uM after 48 hrs by SRB assay relative to control; conditions: IGROV-1, 48 h, read-out: GI; method in brief: as §1
[4] = test system: SK-MEL-2; assay: Growth inhibition of human SK-MEL-2 cells at 10 uM after 48 hrs by SRB assay relative to control; conditions: SK-MEL-2, 48 h, read-out: GI; method in brief: as §1
[5] = test system: MOLT-4; assay: Growth inhibition of human MOLT4 cells at 10 uM after 48 hrs by SRB assay relative to control; conditions: MOLT-4, 48 h, read-out: GI; method in brief: as §1
[6] = test system: CCRF-CEM; assay: Growth inhibition of human CCRF-CEM cells at 10 uM after 48 hrs by SRB assay relative to control; conditions: read-out: GI; method in brief: as §1
[7] = test system: Malme-3M; assay: Growth inhibition of human MALME-3M cells at 10 uM after 48 hrs by SRB assay relative to control; conditions: read-out: GI; method in brief: as §1
[8] = test system: SK-MEL-28; assay: Growth inhibition of human SK-MEL-28 cells at 10 uM after 48 hrs by SRB assay relative to control; conditions: SK-MEL-28, 48 h, read-out: GI; method in brief: as §1
[9] = test system: SW-620; assay: Growth inhibition of human SW620 cells at 10 uM after 48 hrs by SRB assay relative to control; conditions: SW-620, 48 h, read-out: GI
Method in brief: (§2)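 NCI screen against its human cancer cell line panel by the standard NCI protocol, SRB protein stain. Single dose of 10 μM. Percent growth inhibition versus control; values above 100% mean the cell population fell below the starting number. Each value is the mean of duplicates.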

[10] = test system: MCF7; assay: Growth inhibition of human MCF7 cells at 10 uM after 48 hrs by SRB assay relative to control; conditions: MCF7, 48 h, read-out: GI; method in brief: as §1
[11] = test system: A549; assay: Growth inhibition of human A549 cells at 10 uM after 48 hrs by SRB assay relative to control; conditions: A549, 48 h, read-out: GI; method in brief: as §1
[12] = test system: NCI-H23; assay: Growth inhibition of human NCI-H23 cells at 10 uM after 48 hrs by SRB assay relative to control; conditions: NCI-H23, 48 h, read-out: GI; method in brief: as §1
[13] = test system: TK-10; assay: Growth inhibition of human TK10 cells at 10 uM after 48 hrs by SRB assay relative to control; conditions: TK-10, 48 h, read-out: GI; method in brief: as §2
[14] = test system: UACC-257; assay: Growth inhibition of human UACC257 cells at 10 uM after 48 hrs by SRB assay relative to control; conditions: UACC-257, 48 h, read-out: GI; method in brief: as §2
[15] = test system: HOP-62; assay: Growth inhibition of human HOP62 cells at 10 uM after 48 hrs by SRB assay relative to control; conditions: HOP-62, 48 h, read-out: GI; method in brief: as §1
[16] = test system: OVCAR-4; assay: Growth inhibition of human OVCAR4 cells at 10 uM after 48 hrs by SRB assay relative to control; conditions: OVCAR-4, 48 h, read-out: GI; method in brief: as §1
[17] = test system: COLO 205; assay: Growth inhibition of human COLO205 cells at 10 uM after 48 hrs by SRB assay relative to control; conditions: COLO 205, 48 h, read-out: GI; method in brief: as §1
[18] = test system: RPMI-8226; assay: Growth inhibition of human RPMI8226 cells at 10 uM after 48 hrs by SRB assay relative to control; conditions: RPMI-8226, 48 h, read-out: GI; method in brief: as §1
[19] = test system: HT-29; assay: Growth inhibition of human HT-29 cells at 10 uM after 48 hrs by SRB assay relative to control; conditions: HT-29, 48 h, read-out: GI; method in brief: as §1
[20] = test system: CAKI-1; assay: Growth inhibition of human Caki1 cells at 10 uM after 48 hrs by SRB assay relative to control; conditions: CAKI-1, 48 h, read-out: GI; method in brief: as §1
[21] = test system: SF-539; assay: Growth inhibition of human SF539 cells at 10 uM after 48 hrs by SRB assay relative to control; conditions: SF-539, 48 h, read-out: GI; method in brief: as §1
[22] = test system: 786-0; assay: Growth inhibition of human 786-0 cells at 10 uM after 48 hrs by SRB assay relative to control; conditions: 786-0, 48 h, read-out: GI; method in brief: as §1
[23] = test system: HCT-15; assay: Growth inhibition of human HCT15 cells at 10 uM after 48 hrs by SRB assay relative to control; conditions: HCT-15, 48 h, read-out: GI; method in brief: as §1
[24] = test system: SNB-75; assay: Growth inhibition of human SNB75 cells at 10 uM after 48 hrs by SRB assay relative to control; conditions: SNB-75, 48 h, read-out: GI; method in brief: as §2
[25] = test system: LOX IMVI; assay: Growth inhibition of human LOXIMVI cells at 10 uM after 48 hrs by SRB assay relative to control; conditions: read-out: GI; method in brief: as §1
[26] = test system: NCI-H460; assay: Growth inhibition of human NCI-H460 cells at 10 uM after 48 hrs by SRB assay relative to control; conditions: NCI-H460, 48 h, read-out: GI; method in brief: as §1
[27] = test system: UO-31; assay: Growth inhibition of human UO31 cells at 10 uM after 48 hrs by SRB assay relative to control; conditions: UO-31, 48 h, read-out: GI; method in brief: as §2
[28] = test system: ACHN; assay: Growth inhibition of human ACHN cells at 10 uM after 48 hrs by SRB assay relative to control; conditions: read-out: GI; method in brief: as §1
[29] = test system: SF-295; assay: Growth inhibition of human SF295 cells at 10 uM after 48 hrs by SRB assay relative to control; conditions: SF-295, 48 h, read-out: GI; method in brief: as §1
[30] = test system: U-251; assay: Growth inhibition of human U251 cells at 10 uM after 48 hrs by SRB assay relative to control; conditions: U-251, 48 h, read-out: GI; method in brief: as §2
[31] = test system: NCI-H322M; assay: Growth inhibition of human NCI-H322M cells at 10 uM after 48 hrs by SRB assay relative to control; conditions: read-out: GI; method in brief: as §1
[32] = test system: HOP-92; assay: Growth inhibition of human HOP92 cells at 10 uM after 48 hrs by SRB assay relative to control; conditions: HOP-92, 48 h, read-out: GI; method in brief: as §1
[33] = test system: SR; assay: Growth inhibition of human SR cells at 10 uM after 48 hrs by SRB assay relative to control; conditions: read-out: GI; method in brief: as §2
[34] = test system: MDA-MB-468; assay: Growth inhibition of human MDA-MB-468 cells at 10 uM after 48 hrs by SRB assay relative to control; conditions: MDA-MB-468, 48 h, read-out: GI; method in brief: as §1
[35] = test system: Hs-578T; assay: Growth inhibition of human Hs 578T cells at 10 uM after 48 hrs by SRB assay relative to control; conditions: read-out: GI; method in brief: as §1
[36] = test system: KM12; assay: Growth inhibition of human KM12 cells at 10 uM after 48 hrs by SRB assay relative to control; conditions: KM12, 48 h, read-out: GI; method in brief: as §1

Row | Structure (SMILES) | inhibition of growth at 10 µM [1] [%] | inhibition of growth at 10 µM [2] [%] | inhibition of growth at 10 µM [3] [%] | inhibition of growth at 10 µM [4] [%] | inhibition of growth at 10 µM [5] [%] | inhibition of growth at 10 µM [6] [%] | inhibition of growth at 10 µM [7] [%] | inhibition of growth at 10 µM [8] [%] | inhibition of growth at 10 µM [9] [%] | inhibition of growth at 10 µM [10] [%] | inhibition of growth at 10 µM [11] [%] | inhibition of growth at 10 µM [12] [%] | inhibition of growth at 10 µM [13] [%] | inhibition of growth at 10 µM [14] [%] | inhibition of growth at 10 µM [15] [%] | inhibition of growth at 10 µM [16] [%] | inhibition of growth at 10 µM [17] [%] | inhibition of growth at 10 µM [18] [%] | inhibition of growth at 10 µM [19] [%] | inhibition of growth at 10 µM [20] [%] | further results
1 | COc1ccccc1NC(=O)c1cccc(-c2cc(=O)c3c(OC)c(OC)c(OC)cc3o2)c1 | 34.6 | 56.5 | 27.5 | 14.4 | 38.7 | 48.3 | 22.9 | 24.6 | 12.2 | 28.4 | 31.1 | 34 | 10.4 | -6.14 | 30.6 | 19.4 | 14.8 | 73.7 | 38.6 | 43 | inhibition of growth at 10 µM [21]: 30.5%; inhibition of growth at 10 µM [22]: 39.2%; inhibition of growth at 10 µM [23]: 48.4%; inhibition of growth at 10 µM [24]: 30.1%; inhibition of growth at 10 µM [25]: 52.1%; inhibition of growth at 10 µM [26]: 41.1%; inhibition of growth at 10 µM [27]: 69.6%; inhibition of growth at 10 µM [28]: 43.8%; inhibition of growth at 10 µM [29]: 38.2%; inhibition of growth at 10 µM [30]: 11%; inhibition of growth at 10 µM [31]: 18.9%; inhibition of growth at 10 µM [32]: 62.5%; inhibition of growth at 10 µM [33]: 32.4%; inhibition of growth at 10 µM [34]: 24.3%; inhibition of growth at 10 µM [35]: 60%; inhibition of growth at 10 µM [36]: 34.8%
2 | COc1cc2oc(-c3cccc(C(=O)Nc4ccccc4)c3)cc(=O)c2c(OC)c1OC | 27.3 | 21.9 | 19.4 | 15.4 | 43.2 | 35.1 | 12.5 | 8.31 | -0.72 | 7.49 | 16.7 | 7.79 | 8.98 | 5.48 | 13.7 | 1.91 | 2.76 | 59.4 | 11.5 | 4.59 | inhibition of growth at 10 µM [21]: 19.8%; inhibition of growth at 10 µM [22]: 7.46%; inhibition of growth at 10 µM [23]: 20.8%; inhibition of growth at 10 µM [24]: 7.02%; inhibition of growth at 10 µM [25]: 33%; inhibition of growth at 10 µM [26]: 11.2%; inhibition of growth at 10 µM [27]: 35.6%; inhibition of growth at 10 µM [28]: 8.22%; inhibition of growth at 10 µM [29]: 4.34%; inhibition of growth at 10 µM [30]: 9.89%; inhibition of growth at 10 µM [31]: 17.7%; inhibition of growth at 10 µM [32]: 29.2%; inhibition of growth at 10 µM [33]: 35.9%; inhibition of growth at 10 µM [34]: 9.98%; inhibition of growth at 10 µM [35]: 8%; inhibition of growth at 10 µM [36]: 24.3%
